Experimental data published in ChEMBL document CHEMBL4513216, “Probing the Open Global Health Chemical Diversity Library for Multistage-Active Starting Points for Next-Generation Antimalarials” (ACS Infect Dis, 2020).

Assay: Toxicity liver stage against HepG2, at 10uM
Assay type: cell-based
Parameters: test concentration 10 uM, cell line HepG2-A16-CD81EGFP
Details: human, HepG2-A16-CD81EGFP cells; read-out: INHIBITION
In short: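 Uninfected HepG2-A16-CD81EGFP cells, 3 × 10^3 per well, 1536-well, plated on prespotted compound at 10 μM final, parasite-free screening media added to match infected plates; puromycin 10 μM positive, DMSO 0.5% negative; run in parallel with 48 h PbLuc assay at 37 °C, 5% CO2; viability by CellTiter-Glo luminescence, normalized to controls.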

| Compound | cytotoxicity at 10 µM [%] |
| --- | --- |
| CN1CCN(C[C@H]2CN3CC[C@H]2C[C@@H]3CNC(=O)c2ccco2)CC1 | -6.35 |
| COc1ccccc1N1CCN(C(=O)COc2c(C)occc2=O)CC1 | -0.426 |
| COc1ccc2c(c1)c(C(=O)Nc1nnn[nH]1)cn2C(C)C | -57.8 |
| Cc1ccccc1C(=O)N1CCN(c2ccc(-n3cncn3)nn2)CC1 | 50.8 |
| CC[C@H]1N(Cc2ccco2)CCC[C@]12CCC(=O)N2C | 4.23 |
| O=C(Nc1cnccn1)[C@@H]1C[C@H]2OCC[C@H]2N(c2ncc(F)cn2)C1 | 8.12 |
| CC(C)n1cnc2c1C(C(=O)N1CCCC1)N(S(C)(=O)=O)CC2 (stereo not given) | -5.15 |
| CCC(C)N1CCc2c(C(=O)N(C)Cc3ccccn3)nn(C)c2C1 (stereo not given) | -2.78 |
| CCS(=O)(=O)N1CCn2c(COCC3CCOCC3)cnc2C1C (stereo not given) | 11 |
| CN1CCOCC12CCN(Cc1nccs1)CC2 | 6.46 |
| O=c1cc(CN2CCCC2)nc2n1CCCN(Cc1ccco1)C2 | 4.01 |
| COCCC(=O)N1CC[C@H]2C(=O)N(c3ccsc3)CCO[C@H]2C1 | 10.4 |
| CC(C)C(=O)N1CCCC12CCN(C(=O)c1ccno1)C2 (stereo not given) | 7.49 |
| CCOC(=O)CSc1ccc(-c2nc(CC)no2)cn1 | -17.1 |
| CN1CCN(c2ncc3c(=O)n(-c4cccc(F)c4)c(=O)[nH]c3n2)CC1 | -8.85 |
| CC(C)NC(=O)C1CN(C(=O)c2ccc(F)cc2)CC12CCOCC2 (stereo not given) | 1.08 |
| CCN(CC)C(=O)c1ccn(COc2ccc(F)cc2)n1 | 7.55 |
| CCn1nc(C)c2nc(C(C)C)nc(N3CCC(O)CC3)c21 | 1.3 |
| CC(C)n1cc(S(=O)(=O)N2CCCCC2)cn1 | 2.53 |
| OCCN1CCC(c2csc(Nc3cnccn3)n2)CC1 | -4.26 |
| CN(C(=O)c1ccncc1)c1nnc(C2CCOC2)s1 (stereo not given) | 3.57 |
| CCCC(=O)NCCc1nc(N(C)C)ncc1-c1ccncc1 | 2.92 |

| Compound | cytotoxicity at 10 µM [%] |
| --- | --- |
| O=C(C1CCCC1)N1CCCC([C@@H]2C[C@H](C(F)F)n3ncnc3N2)C1 (stereo not given in full) | 4.54 |
| CNc1ncccc1CN1CCN(C)CC(C(=O)N(C)C)C1 (stereo not given) | 16.1 |
| CNC(=O)c1sc2ccccc2c1C1CCN(c2nc(C)cc(C)n2)C1 (stereo not given) | 4.93 |
| CN(C)c1ccc(CC2CCN(c3cnccn3)C2)nn1 (stereo not given) | 2.97 |
| Cc1c(NC(=O)CN2CCC(Oc3cnccn3)CC2)cnn1C | -4.68 |
| Cc1noc(C)c1C(=O)N1CCCC1(C)C(=O)NC1CCCC1 (stereo not given) | -1.33 |
| CNc1ccc(CC2CCCN(C(=O)c3cnco3)C2)nn1 (stereo not given) | -8.55 |
| Cc1occc1C(=O)NCC(=O)N1CCC(COc2ccccc2)CC1 | 12.2 |
| CN(C)C(=O)Cc1ccccc1NCc1noc(-c2ccccc2)n1 | 6.95 |
| COCCn1cc(C(=O)NCCS(N)(=O)=O)c2ccccc21 | 7.01 |
| Cc1nc(C)c(C(C)NCc2c(C(C)C)nn(C)c2N(C)C)s1 (stereo not given) | -8.53 |
| Cc1noc(CSc2ccc(C(F)(F)F)cn2)n1 | -12.5 |
| CCN(CC)c1nc2sc(C(=O)NC(C)(C)C(=O)OC)cc2s1 | 3.58 |
| COc1ccc(NC(=O)N(C)Cc2ccco2)cn1 | -11.8 |
| Cc1cccc(NC(=O)[C@@H]2CCCN2Cc2nc3ccccc3o2)n1 | -4.61 |
| COCc1ccc(C(=O)N2CCOCC2c2ccc(C)o2)cc1 (stereo not given) | -5.48 |
| CSCC(C)(O)CNC(=O)c1cccc(Cl)c1Cl (stereo not given) | 0.126 |
| CC(C)Cc1noc(CN2CCN(C(=O)c3cccs3)CC2)n1 | -14.3 |
| CCCOc1cc(C)ccc1NC(=O)NCCNC(C)=O | -6.58 |
| Cc1ccc(OCCC(=O)NCCCN2CCCC2=O)c(C)c1 | -1.08 |
| CCN(CC(=O)NCc1nc(C2CC2)no1)Cc1ccc(Cl)cc1 | -2.29 |
| Cn1c(C2CC2)nc2c1CCN(CCc1ccccn1)C2 | 4.59 |

| Compound | cytotoxicity at 10 µM [%] |
| --- | --- |
| O=C(COCC1CC1)Nc1ccn(Cc2cccc3cccnc23)n1 | 13.9 |
| CCOC(C)c1nc(Cn2cc(C)cn2)cs1 (stereo not given) | 5.52 |
| O=C(O)CN1CCC(c2ccccc2)CC1 | 1.73 |
| CC(C)C(=O)NS(=O)(=O)c1ccc(F)c(C(F)(F)F)c1 | -2.32 |
| O=C(c1cccs1)N1CCN(C(=O)c2ncoc2-c2ccco2)CC1 | 3.82 |
| CCCS(=O)(=O)NCCc1ncc(CC)s1 | -1.56 |
| CS(=O)(=O)N1CCc2c(cccc2NC(=O)CC(F)(F)F)C1 | 5.06 |
| O=c1[nH]c(-c2ccncc2)ncc1-c1ccnc(NC2CCCCC2)n1 | -9.24 |
| COc1cc(OC)cc(C2CC(=O)Nc3c2nc2n3CCCC2)c1 (stereo not given) | -3.99 |
| Cc1cccc(N2CCC3(CCCN3Cc3cn(C)nc3C)CC2)n1 | -4.78 |
| CCc1nc(CN2CC[C@@](O)(CCOC)[C@H](C)C2)cs1 | 10 |
| COc1ccc2c(=O)n(CC3CCCN(C)C3)ccc2c1OC (stereo not given) | -0.391 |
| Cc1nn(C)c2nc(NC(C)c3nnn[nH]3)sc12 (stereo not given) | -0.909 |
| CCc1nccc(CN2CCCC(CNC(=O)c3ccccn3)C2)n1 (stereo not given) | 4.63 |
| CC(C)c1cc(NCC(O)c2ccncc2)n2nccc2n1 (stereo not given) | -1.8 |
| COCc1nc(CNC2CSCCSC2)no1 | 8.33 |
| O=C(c1cccc(-n2cccn2)c1)N1CCCOC(Cn2cccn2)C1 (stereo not given) | -6.58 |
| CCN1CCC(CC(=O)N(C)C(C)c2cncs2)CC1 (stereo not given) | 6.05 |
| CCCC(=O)N1CCCC(Cn2cc(-c3ccc(F)cc3)nn2)C1 (stereo not given) | 7.88 |
| CN(CC1CCCCO1)S(=O)(=O)c1cccc(C(=O)N2CCOCC2)c1 (stereo not given) | -12.4 |
| CSCCC(=O)N[C@H]1CC[C@H](Nc2nccc(-c3ccncc3)n2)C1 | -0.664 |
| COCCc1noc(Cn2ccc3ccccc3c2=O)n1 | 0.0869 |

| Compound | cytotoxicity at 10 µM [%] |
| --- | --- |
| CCc1cc(NCCc2cnccn2)n2nc(C)c(C)c2n1 | 5.18 |
| CN(Cc1n[nH]c2c1CCC2)C(=O)CCc1cc2n(n1)CCCNC2 | -0.861 |
| CCCN(Cc1cccnc1)Cc1ccc(C2CCCCO2)o1 (stereo not given) | 1.97 |
| O=C(CCc1cc(O)no1)N1CCCC(COc2ccc(F)cc2)C1 (stereo not given) | 2.47 |
| CC(C)c1ncc(CN2C[C@@H](CN3CCC(CO)CC3)[C@@H](CO)C2)cn1 | 20 |
| CCC(=O)N1CC[C@@H](c2ccc3ccccc3c2)[C@H](O)C1 | -11.4 |
| NC(=O)C1CCCN(C(=O)c2ccn(-c3ccc(F)cc3)n2)C1 (stereo not given) | -3.63 |
| CC(C)c1nnc2n1CCN(C(=O)Cc1csc(C(C)(C)C)n1)C2 | -4.54 |
| CCc1ncc2c(n1)CN(Cc1cccc(OCC(N)=O)c1)CC2 | -7.42 |
| Cn1cc(C2CCCN2C(=O)CCCOc2ccc(F)cc2)cn1 (stereo not given) | -17.8 |
| CCCc1noc(CCC(=O)N2CCCC2c2ccc(OC)cc2)n1 (stereo not given) | -0.403 |
| CC(C)c1ncc2c(n1)CN(CC(=O)Nc1ccc(Cl)cn1)CC2 | -1.4 |
| CC(Cn1cccn1)NC(=O)Cc1csc(C(C)C)n1 (stereo not given) | -8.57 |
| Cc1cc(NC(=O)CN2CCCC2c2noc(C)n2)n(C(C)(C)C)n1 (stereo not given) | 1.53 |
| Cc1cnn(CC2CN(Cc3ccccn3)CCO2)c1 (stereo not given) | -2.84 |
| c1ccc(-n2ncc(CN3CCCC(Cn4cncn4)C3)n2)cc1 (stereo not given) | -6.04 |
| c1ccc(-n2cc(CN3CCCCC3Cn3cncn3)nn2)cc1 (stereo not given) | -14.2 |
| O=C(CCc1c(F)cccc1F)NS(=O)(=O)c1ccc2c(c1)OCCO2 | -4.71 |
| COCc1nc(C(=O)N2CCCC2c2cc(C)on2)cs1 (stereo not given) | -5.83 |
| COc1ccc(C(=O)N(C)Cc2ncc(C)c(OC)c2C)c(OC)c1 | -4.28 |
| COc1c(C2CCCN2Cc2cc(C)no2)c(C)nn1C (stereo not given) | -7.25 |
| OC(CN1CCOCC1)c1ccc(OC(F)(F)F)cc1 (stereo not given) | -9.36 |

| Compound | cytotoxicity at 10 µM [%] |
| --- | --- |
| Cc1cc(CN2CCN(C(C)c3nc(C4CC4)no3)CC2)no1 (stereo not given) | 1.35 |
| CCN(Cc1cccc(Cl)c1)Cc1nc2c(cnn2C)c(=O)[nH]1 | 1.01 |
| CNS(=O)(=O)c1ccc(CNC(=O)NCC2CCCO2)cc1 (stereo not given) | 7.12 |
| CCN(CC)C1CCN(C(=O)c2cc3cc(C)cc(C)c3nc2C)CC1 | 0.199 |
| COc1ccc(C[C@H]2CNCC[C@H]2OC)cc1 | 1.76 |
| Cn1cnc2c1C(C(=O)N1CCCC1)N(CC1CC1)CC2 (stereo not given) | 6.37 |
| COc1c(CNC2CCCOc3ccc(F)cc32)c(C(C)C)nn1C (stereo not given) | -5.83 |
| CC(C)NC(=O)N1CC[C@@H](N(C)C)[C@@H]1Cc1ccccc1 | 9.82 |
| Cc1ccc2c(n1)N(C)CCN(C(=O)NC1CC1)C2 | 1.36 |
| O=C(C1CCC2(CCN(CC3CC3)CC2)O1)N1CCCC1 (stereo not given) | 1.58 |
| Cc1cccc(CN2CCC3(CC2)CC(Oc2cccnc2)C3)n1 | 12.7 |
| Cc1cccc(CN2C[C@@H]3CN(C(=O)c4cnoc4C)C[C@@H]3C2=O)n1 | 5.71 |
| CCOC(=O)c1sc2ccsc2c1CN | -1.86 |
| COCCN1CC[C@H](O)[C@@H]1Cc1ccccc1 | -10 |
| Cc1ccc(N2CCC3(CCN(C(=O)c4ccccn4)CC3)CC2)nn1 | 0.255 |
| COCCNC(=O)[C@H]1CC[C@@H]2[C@@H](CCN2c2ncc(F)cn2)O1 | -2.25 |
| COCCNC(=O)[C@@H]1CC[C@@H]2[C@@H](CCN2c2ncc(F)cn2)O1 | -0.554 |
| O=C(C1CC=CC1)N1C[C@@H](OCc2cccnc2)[C@H]2OCCC[C@H]21 | 2.74 |
| CC(C)N1CCc2[nH]nc(C(=O)N3CCN(C)CC3)c2C1 | -3.75 |
| CN(C)C(=O)CO[C@H]1CN(Cc2nccs2)[C@@H]2COC[C@H]12 | 5.08 |
| NCC1CCC(C(NC(=O)CC2CCCC2)c2ccccn2)CC1 (stereo not given) | -14.6 |
| Cc1noc(C)c1CN1C[C@H]2CC[C@@H](C1)N(Cc1cc(F)cc(F)c1)C2 | -11.9 |
